Results taken from ChEMBL document CHEMBL3286169, “Development of inhibitors of heterotrimeric Gαi subunits” (Bioorg Med Chem, 2014).
Calls of active or inactive are those of the source. The rule behind the calls is not given here. Peptide text beside a SMILES is read from it.

Legend:
[1] = target: Guanine nucleotide-binding protein G(i) subunit alpha-1 (Homo sapiens) (UniProt P63096); experiment: Binding affinity to human Galphai1 expressed in Escherichia coli BL21 assessed as inhibition of [35S]GTPgammaS binding preincubated for 20 mins followed by [35S]GTPgammaS addition measured for 30 mins by liquid scintillation counting analysis; type: functional
Chain of Guanine nucleotide-binding protein G(i) subunit alpha-1 (Homo sapiens) (P63096 whole entry): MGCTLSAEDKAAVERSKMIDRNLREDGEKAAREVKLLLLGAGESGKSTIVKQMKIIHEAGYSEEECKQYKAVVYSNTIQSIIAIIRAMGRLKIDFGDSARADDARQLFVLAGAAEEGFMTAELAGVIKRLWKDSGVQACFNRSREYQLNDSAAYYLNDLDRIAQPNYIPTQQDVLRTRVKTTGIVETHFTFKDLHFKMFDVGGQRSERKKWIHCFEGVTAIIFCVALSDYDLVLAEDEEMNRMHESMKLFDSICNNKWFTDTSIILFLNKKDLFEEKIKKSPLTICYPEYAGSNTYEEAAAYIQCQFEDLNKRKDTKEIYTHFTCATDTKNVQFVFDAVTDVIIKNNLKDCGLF
Method in brief: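 Human Gαi1 was expressed from pPAL7 (Profinity eXact construct) in E. coli BL21 and affinity purified. 100 nM Gαi1 was preincubated 20 min at 24 °C with peptide, then 0.5 μM [35S]GTPγS was added for 30 min at 24 °C, in duplicate. Filtration on nitrocellulose was followed by washes in cold Tris/MgCl2/EDTA buffer pH 7.4 and scintillation counting. Nonspecific binding was taken with 100 μM GTPγS; results are percent of specific binding without peptide.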

[2] = target: T1, Guanine nucleotide-binding protein G(q) subunit alpha (Homo sapiens) (UniProt P50148); experiment: Binding affinity to Galphaq (unknown origin) expressed in baculovirus-infected insect Hi5 cells assessed as inhibition of BODIPY FL GTPgammaS binding by measuring fluorescence reduction at 30 to 300 uM preincubated for 30 mins followed by BODIPY FL GTPgammaS addition measured for 60 mins by real time nucleotide exchange assay relative to vehicle-treated control; details: BTI-TN-5B1-4
T1 sequence (whole entry): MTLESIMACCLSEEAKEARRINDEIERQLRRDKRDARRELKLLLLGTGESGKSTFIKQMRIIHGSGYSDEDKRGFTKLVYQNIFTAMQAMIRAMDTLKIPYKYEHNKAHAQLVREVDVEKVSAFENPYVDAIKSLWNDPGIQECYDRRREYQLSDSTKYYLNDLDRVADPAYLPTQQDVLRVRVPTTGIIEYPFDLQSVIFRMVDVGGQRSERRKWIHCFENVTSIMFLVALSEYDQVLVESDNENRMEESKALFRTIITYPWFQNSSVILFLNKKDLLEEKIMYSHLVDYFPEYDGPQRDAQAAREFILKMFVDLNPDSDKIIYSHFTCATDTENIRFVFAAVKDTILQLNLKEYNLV
Method in brief: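 Gαq was partially purified from baculovirus-infected Hi5 insect cells (5 × MOI, 48 h). 600 nM protein was preincubated 30 min with compound (DMSO ≤1% v/v final) in 10 mM HEPES, 100 mM NaCl, 5 mM MgCl2, 0.1 mM EDTA, pH 7.4. Exchange was started with 250 nM BODIPY FL GTPγS. Endpoint at 60 min vs vehicle; triplicates, three experiments.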

[3] = system: HEK293; experiment: Cytotoxicity against HEK293 GloSensor cells transfected with Galphai1 coupled with alpha-2 adrenoceptor assessed as effect on cell viability at 10 uM; type: cell-based; details: human, hek293, 10 µM

| Compound | inhibition [1] | inhibition [2] [%] | Activity [3] |
| --- | --- | --- | --- |
| C/C(=N\c1ccc(O)cc1)c1sc2ccccc2c1O | – | < 10 | – |
| Cc1cccc(N[C@@]2(C(F)(F)F)NC(c3ccccc3)=NC2=O)n1 | – | 25 | – |
| CC(=O)C1=C(C)NC(C(C#N)C#N)=C(C#N)[C@H]1c1ccccc1 | – | 40 | – |
| CCC[C@H]1C[C@](C)(C(=O)CNc2ccccn2)OC1=O | – | < 10 | – |
| CCc1ccc2c(C)nc(NC3=NC(C)(C)CC(C)=N3)nc2c1 | – | 50 | Non-toxic |

Further lines, with some results ahead:

| inhibition [1] | inhibition [2] [%] | Compound | Activity [3] |
| --- | --- | --- | --- |
| Active | – | CSCC[C@H](NC(=O)[C@H](CCCNC(=N)N)NC(=O)[C@H](CCCCN)NC(=O)[C@H](CO)NC(=O)[C@H](CCC(N)=O)NC(=O)[C@H](CO)NC(=O)[C@H](CCCCN)NC(=O)[C@H](C)NC(=O)[C@H](CC(C)C)NC(=O)[C@H](CC(C)C)NC(=O)[C@H](CC(=O)O)NC(=O)[C@H](Cc1ccccc1)NC(=O)[C@H](Cc1ccccc1)NC(=O)[C@H](CC(=O)O)NC(=O)[C@H](CCC(=O)O)NC(=O)[C@H](CCC(=O)O)NC(=O)CNC(=O)[C@H](CCSC)NC(=O)[C@@H](N)[C@@H](C)O)C(=O)N[C@@H](CC(=O)O)C(=O)N[C@@H](CC(=O)O)C(=O)N[C@@H](CCC(N)=O)C(=O)N[C@@H](CCCNC(=N)N)C(=O)N[C@H](C(=O)N[C@@H](CC(=O)O)C(=O)N[C@@H](CC(C)C)C(=O)N[C@@H](C)C(=O)N[C@@H](CCCCN)C(N)=O)C(C)C (H-TMGEEDFFDLLAKSQSKRMDDQRVDLAK-NH2) | – |
| – | 35 | CC(=O)/C(=C(\C)O)[C@@H]1c2ccccc2O[C@H](C(F)(F)F)[C@@H]1[N+](=O)[O-] | – |
| – | 32 | O=[N+]([O-])[C-](/C=N/C1CCCCC1)/C=N/C1CCCCC1 | Non-toxic |
| – | < 10 | SC1=C2CCCCC2=[N+](C[C@@H]2CCCO2)[C@@H](c2ccccc2)N1 | – |
| – | 27 | Cc1nc(NC(=O)NCCC2=CSC3=NCCCN23)nn1C | – |
| – | < 10 | C1=C(/N=C/c2ccccc2)[N+](Cc2ccccc2)=CCO1 | – |
| – | < 10 | CC1=CC(C)(C)NC(Nc2nc(-c3ccccc3)c3ccccc3n2)=N1 | Toxic |
